Reference: ChEMBL document CHEMBL4825756, “New Design Rules for Developing Potent Cell-Active Inhibitors of the Nucleosome Remodeling Factor (NURF) via BPTF Bromodomain Inhibition” (J Med Chem, 2021)
Calls of active or inactive are those of the source. The rule behind the calls is not given here.

Key:
[1] = target: Histone acetyltransferase KAT2A (Homo sapiens) (UniProt Q92830); assay: Inhibition of GCN5L2 (unknown origin) at 140 nM by BROMOscan method relative to control
[2] = target: T1, Histone acetyltransferase KAT2B (Homo sapiens, UniProt Q92831); assay: Binding affinity to 5FW-labeled PCAF (unknown origin) expressed in Escherichia coli BL21 (DE3) cells at 7.4 to 200 uM by PrOF NMR analysis; details: dose 7.4-200 µM
Method in brief: (§1)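 Protein-observed 19F NMR with 5-fluorotryptophan-labelled protein. Each ligand is titrated and the change in chemical shift relative to a control sample is plotted against ligand concentration to give a binding isotherm. Kd is taken from a fit to the quadratic binding equation, which uses total ligand and total protein concentrations.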
Target sequence in this assay (Q92831 whole entry, looked up): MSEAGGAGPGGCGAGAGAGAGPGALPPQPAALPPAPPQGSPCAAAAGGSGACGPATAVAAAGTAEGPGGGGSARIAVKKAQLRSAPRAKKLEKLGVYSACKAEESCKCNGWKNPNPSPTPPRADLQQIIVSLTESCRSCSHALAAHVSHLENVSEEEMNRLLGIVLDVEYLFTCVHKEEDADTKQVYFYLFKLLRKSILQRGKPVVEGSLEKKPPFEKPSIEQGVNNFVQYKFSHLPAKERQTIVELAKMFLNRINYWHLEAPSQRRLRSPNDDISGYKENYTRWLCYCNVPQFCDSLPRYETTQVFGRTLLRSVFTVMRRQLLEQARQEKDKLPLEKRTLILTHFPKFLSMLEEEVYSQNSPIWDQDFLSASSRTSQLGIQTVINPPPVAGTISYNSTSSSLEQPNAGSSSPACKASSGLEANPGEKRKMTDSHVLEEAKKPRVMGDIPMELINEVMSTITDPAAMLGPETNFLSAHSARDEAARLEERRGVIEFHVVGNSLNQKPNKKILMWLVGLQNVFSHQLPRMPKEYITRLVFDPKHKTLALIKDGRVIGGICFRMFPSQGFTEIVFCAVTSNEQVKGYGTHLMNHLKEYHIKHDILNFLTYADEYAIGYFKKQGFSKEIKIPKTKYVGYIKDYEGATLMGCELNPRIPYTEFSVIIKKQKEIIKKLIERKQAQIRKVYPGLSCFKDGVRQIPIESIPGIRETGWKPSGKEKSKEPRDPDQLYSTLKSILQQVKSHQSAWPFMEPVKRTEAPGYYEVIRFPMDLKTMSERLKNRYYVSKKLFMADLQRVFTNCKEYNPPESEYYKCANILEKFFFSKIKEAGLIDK

[3] = target: Chromatin remodeling regulator CECR2 (Homo sapiens) (UniProt Q9BXF3); assay: Inhibition of CECR2 (unknown origin) at 140 nM by BROMOscan method relative to control
[4] = target: Chromatin remodeling regulator CECR2 (Homo sapiens) (UniProt Q9BXF3); assay: Binding affinity to 5FW-labeled CECR2 (unknown origin) expressed in Escherichia coli BL21 (DE3) cells at 7.4 to 200 uM by PrOF NMR analysis; details: dose 7.4-200 µM; method in brief: as §1
4T1 [5] = assay: Growth inhibition of mouse 4T1 cells assessed as reduction cell viability 2.5 to 8 uM in presence of doxorubicin incubated for 4 days by MTS assay relative to control; format: functional, cell-based; details: dose 2.5-8 µM, time 4.0 day
Method in brief: (§2)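 Mouse 4T1 breast cancer cells in DMEM with 10% FBS, 2 mM glutamine and penicillin-streptomycin, 4000 cells/well, adhered overnight. Three inhibitor doses, chosen from toxicity curves, given for 4 days alone or with 50 nM doxorubicin, also in shRNA BPTF-knockdown cells. MTS absorbance read at 490 nm; fraction survival scaled to untreated cells (1.0) and blank (0.0); N=3, mean ± SEM.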

[6] = target: T2, Bromodomain-containing protein 4 (Homo sapiens, UniProt O60885); assay: Binding affinity to BRD4 BD1 (unknown origin) by BROMOscan method
[7] = target: T2, Bromodomain-containing protein 4; assay: Inhibition of HIS9-tagged BRD4 (unknown origin) expressed in Escherichia coli BL21 (DE3) cells incubated for 30 mins by AlphaScreen assay
[8] = target: Nucleosome-remodeling factor subunit BPTF (Homo sapiens, UniProt Q12830); assay: Binding affinity to 5FW-labeled BPTF (unknown origin) expressed in Escherichia coli BL21 (DE3) cells by PrOF NMR analysis
EpH4 [9] = assay: Upregulation of Myc mRNA in mouse EpH4 cells at 5 uM after 24 hrs by qRT-PCR analysis; format: functional, cell-based
Method in brief: (§3)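 Murine Eph4 mammary epithelial cells were treated at 5 μM for 24 h and harvested in trizol. Transcripts were quantified by SYBR Green qPCR. Group differences were tested by one-way ANOVA at p<0.05.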

4T1 [10] = assay: Growth inhibition of mouse 4T1 cells assessed as reduction cell viability 5 to 15 uM in presence of doxorubicin incubated for 4 days by MTS assay relative to control; format: functional, cell-based; details: dose 5-15 µM, time 4.0 day; method in brief: as §2
EpH4 [11] = assay: Upregulation of sfn mRNA in mouse EpH4 cells at 5 uM after 24 hrs by qRT-PCR analysis; format: functional, cell-based; method in brief: as §3
EpH4 [12] = assay: Upregulation of sprr1a mRNA in mouse EpH4 cells at 5 uM after 24 hrs by qRT-PCR analysis; format: functional, cell-based; method in brief: as §3
[13] = target: T1, Histone acetyltransferase KAT2B; assay: Binding affinity to PCAF (unknown origin) by BROMOscan method
Target sequence in this assay (Q92831 whole entry): as the sequence (Q92831 whole entry, looked up) above

[14] = target: T3, Bromodomain-containing protein 9 (Homo sapiens, UniProt Q9H8M2); assay: Binding affinity to BRD9 (unknown origin) by BROMOscan method
T3 sequence (Q9H8M2 whole entry): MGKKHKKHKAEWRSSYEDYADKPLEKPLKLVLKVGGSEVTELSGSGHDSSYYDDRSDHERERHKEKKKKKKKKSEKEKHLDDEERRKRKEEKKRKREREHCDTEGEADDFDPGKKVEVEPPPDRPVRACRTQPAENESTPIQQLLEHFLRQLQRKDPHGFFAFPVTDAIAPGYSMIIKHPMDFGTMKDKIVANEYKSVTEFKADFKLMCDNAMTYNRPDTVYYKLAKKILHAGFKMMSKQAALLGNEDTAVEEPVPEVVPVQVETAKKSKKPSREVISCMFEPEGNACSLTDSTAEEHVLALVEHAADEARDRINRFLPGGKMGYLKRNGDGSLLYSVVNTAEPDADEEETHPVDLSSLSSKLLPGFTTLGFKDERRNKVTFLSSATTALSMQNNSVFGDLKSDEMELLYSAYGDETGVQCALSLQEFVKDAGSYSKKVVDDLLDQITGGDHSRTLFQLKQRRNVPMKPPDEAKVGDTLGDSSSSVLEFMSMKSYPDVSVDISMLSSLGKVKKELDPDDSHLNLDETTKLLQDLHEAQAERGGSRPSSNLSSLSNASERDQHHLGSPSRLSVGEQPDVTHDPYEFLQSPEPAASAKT

4T1 [15] = assay: Growth inhibition of mouse 4T1 cells BPTF knock down assessed as reduction cell viability 15 uM in presence of doxorubicin incubated for 4 days by MTS assay relative to control; format: functional, cell-based; details: time 4.0 day
Method in brief: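 4T1 cells with shRNA BPTF knockdown, grown in DMEM with 10% FBS, 2 mM glutamine and pen-strep, were seeded at 4000/well and allowed to adhere overnight. They were treated 4 days in complete medium with one of three inhibitor doses chosen from toxicity curves, combined with 50 nM doxorubicin. MTS absorbance was read at 490 nm. Fraction survival was set against untreated cells (1.0) and blank (0.0).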

Sequence of Chromatin remodeling regulator CECR2 (Homo sapiens) (Q9BXF3 whole entry, looked up): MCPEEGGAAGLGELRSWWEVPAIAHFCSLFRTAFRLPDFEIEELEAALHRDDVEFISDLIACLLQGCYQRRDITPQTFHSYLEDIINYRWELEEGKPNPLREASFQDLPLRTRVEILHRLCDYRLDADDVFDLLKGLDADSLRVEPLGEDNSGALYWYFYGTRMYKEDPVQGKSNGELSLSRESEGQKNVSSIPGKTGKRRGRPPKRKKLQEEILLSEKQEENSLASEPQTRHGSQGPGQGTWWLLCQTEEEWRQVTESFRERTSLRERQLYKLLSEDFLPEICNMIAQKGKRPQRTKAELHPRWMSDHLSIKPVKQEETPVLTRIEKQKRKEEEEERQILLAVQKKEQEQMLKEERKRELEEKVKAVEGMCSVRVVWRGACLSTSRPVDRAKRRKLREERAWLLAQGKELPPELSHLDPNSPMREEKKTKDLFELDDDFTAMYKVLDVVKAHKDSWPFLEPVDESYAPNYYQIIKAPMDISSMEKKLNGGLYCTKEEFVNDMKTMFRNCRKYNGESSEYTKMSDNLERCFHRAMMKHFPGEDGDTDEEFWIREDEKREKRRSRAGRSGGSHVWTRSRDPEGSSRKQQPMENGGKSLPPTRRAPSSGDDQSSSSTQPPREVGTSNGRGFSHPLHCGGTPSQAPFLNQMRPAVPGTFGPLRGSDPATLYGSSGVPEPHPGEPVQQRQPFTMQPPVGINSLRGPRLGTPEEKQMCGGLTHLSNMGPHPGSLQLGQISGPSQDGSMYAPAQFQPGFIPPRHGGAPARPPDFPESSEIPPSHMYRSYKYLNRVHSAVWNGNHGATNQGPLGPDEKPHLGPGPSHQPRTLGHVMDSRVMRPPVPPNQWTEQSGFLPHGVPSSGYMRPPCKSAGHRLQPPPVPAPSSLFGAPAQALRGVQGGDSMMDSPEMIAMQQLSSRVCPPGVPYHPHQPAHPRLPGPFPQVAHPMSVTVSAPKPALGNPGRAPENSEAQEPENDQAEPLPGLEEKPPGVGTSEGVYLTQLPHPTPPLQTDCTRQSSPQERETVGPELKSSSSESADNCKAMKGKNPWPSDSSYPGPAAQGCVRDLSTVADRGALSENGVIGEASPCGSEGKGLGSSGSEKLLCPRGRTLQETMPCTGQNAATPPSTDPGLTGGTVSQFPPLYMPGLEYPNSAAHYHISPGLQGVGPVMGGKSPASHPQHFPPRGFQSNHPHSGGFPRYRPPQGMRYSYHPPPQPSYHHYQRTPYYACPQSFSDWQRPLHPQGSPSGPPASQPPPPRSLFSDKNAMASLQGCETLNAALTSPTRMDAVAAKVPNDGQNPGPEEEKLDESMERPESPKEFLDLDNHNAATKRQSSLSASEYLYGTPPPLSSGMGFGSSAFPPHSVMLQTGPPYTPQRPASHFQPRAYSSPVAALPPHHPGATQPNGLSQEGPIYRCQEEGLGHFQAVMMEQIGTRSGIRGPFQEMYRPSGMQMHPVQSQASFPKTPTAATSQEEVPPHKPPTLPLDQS
Sequence of Histone acetyltransferase KAT2A (Homo sapiens) (Q92830 2-837 limits assumed): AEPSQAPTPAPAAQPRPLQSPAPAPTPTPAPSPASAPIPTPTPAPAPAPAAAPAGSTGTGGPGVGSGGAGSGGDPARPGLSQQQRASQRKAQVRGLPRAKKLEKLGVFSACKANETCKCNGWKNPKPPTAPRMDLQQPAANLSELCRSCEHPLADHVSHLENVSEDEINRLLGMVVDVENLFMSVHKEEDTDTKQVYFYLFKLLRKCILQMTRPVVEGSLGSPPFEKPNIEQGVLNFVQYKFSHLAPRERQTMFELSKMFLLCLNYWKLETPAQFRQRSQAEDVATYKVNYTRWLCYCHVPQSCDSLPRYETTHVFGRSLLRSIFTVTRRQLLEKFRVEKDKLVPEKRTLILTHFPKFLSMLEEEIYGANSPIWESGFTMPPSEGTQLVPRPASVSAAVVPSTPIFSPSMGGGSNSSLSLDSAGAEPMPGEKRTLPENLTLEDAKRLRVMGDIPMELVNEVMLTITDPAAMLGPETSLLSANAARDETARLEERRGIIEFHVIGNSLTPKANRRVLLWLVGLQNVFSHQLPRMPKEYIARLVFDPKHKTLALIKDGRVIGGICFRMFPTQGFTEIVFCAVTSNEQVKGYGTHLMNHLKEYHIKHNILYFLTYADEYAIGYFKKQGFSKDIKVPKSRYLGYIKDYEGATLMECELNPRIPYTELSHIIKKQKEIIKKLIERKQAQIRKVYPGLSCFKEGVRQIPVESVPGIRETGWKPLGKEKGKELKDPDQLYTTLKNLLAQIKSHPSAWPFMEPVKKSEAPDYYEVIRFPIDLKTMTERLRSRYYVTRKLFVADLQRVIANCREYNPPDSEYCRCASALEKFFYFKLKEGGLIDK

Cn1ncc(Nc2ccc(CCN)cc2)c(Cl)c1=O
inhibition [1]: Active
Activity [2]: Active
inhibition [3]: Active
Activity [4]: Active
growth inhibition (GI) (4T1 [5]): Active
Kd [6]: 2.2 µM
IC50 ([7]; read-out: IC50): 31 µM

CN(C)CCCOc1ccc(-c2cc(NCCCn3cccn3)nc(S(C)(=O)=O)n2)cc1
Kd [8]: 120 µM

CN(C)CCc1ccc(Nc2cnn(C)c(=O)c2Cl)cc1
Activity (EpH4 [9]): inactive
growth inhibition (GI) (4T1 [10]): Active
Activity (EpH4 [11]): Active
Activity (EpH4 [12]): inactive

CN(C)CCCc1ccc(Nc2cnn(C)c(=O)c2Cl)cc1
Kd [13]: 0.37 µM
Kd [14]: 0.23 µM

COC(=O)c1cccc(NC(=O)N[C@H]2CCN(c3ccnc(Nc4ccc(F)cc4)n3)C2)c1
Activity (EpH4 [9]): inactive
growth inhibition (GI) (4T1 [15]): Active
Activity (EpH4 [11]): inactive
Activity (EpH4 [12]): inactive

CC(C)n1ncc(Nc2ccc(CN)cc2)c(Cl)c1=O
IC50 [7]: Not Active

Cn1ncc(Nc2ccc(CCN)cc2)c(Br)c1=O
Kd [13]: 0.014 µM
Kd [14]: 0.00024 µM
